{"source": "PubChem BioAssay AID623969", "about": "(Broad Institute, 2012)", "note": "Several values for one entry are separate records, joined by “and”; a condition that tells them apart may be missing. Equal entries are not always repeated.", "data": [{"test_system": "S. cerevisiae growth in glycerol medium, OD600, 48 h", "test": "yeast growth reduction with glycerol carbon source – OD600, powder samples, set 3, dose response (AID 623969)", "how_it_was_run": "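Material: Saccharomyces cerevisiae yeast cells grown on glycerol as carbon source / Buffer or medium: CSM-glycerol medium / Schedule: 48 h exposure, 30 °C, no shaking / Technique: optical density at 600 nm / Measure: Glycerol-dependent yeast growth / Control set: amphotericin B at 10 µM as positive control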", "values": [{"smiles": "CCOC(=O)N1C(=O)C2(CCCCC2)N(c2ccc(C)cc2)C1=S", "AC50": "15 nM and 13.6 nM"}, {"smiles": "CCOC(=O)N1C(=O)C2(CCCCC2)N(c2ccc(Cl)cc2)C1=S", "AC50": "8.26 nM"}, {"smiles": "C/C=C/[C@@H]1[C@H]2C[C@@H](C)CC[C@@H]2C(C)=C[C@H]1C(=O)c1c(O)c(-c2ccc(O)cc2)c[nH]c1=O", "AC50": "33.5 nM"}, {"smiles": "CCOC(=O)N1C(=O)C2(CCCCC2)N(c2ccc(C#N)cc2)C1=S", "AC50": "4.81 nM"}, {"smiles": "CCOC(=O)N1C(=O)C2(CCCCC2)N(c2cccc(C)c2)C1=S", "AC50": "27.6 nM"}, {"smiles": "CC1/C=C/C=C\\C=C\\C=C\\C=C\\C=C\\C=C\\C(O[C@H]2OC(C)C(O)C(N)C2O)CC2OC(O)(CC(O)CC(O)C(O)CCC(O)CC(O)CC(=O)OC(C)C(C)C1O)CC(O)C2C(=O)O", "note": "(stereo partly drawn)", "AC50": "234 nM"}, {"smiles": "CCOC(=O)N1C(=O)C2(CCCCC2)N(c2ccccc2)C1=S", "AC50": "20 nM"}, {"smiles": "CCOC(=O)N1C(=O)C2(CCCCC2)N(c2ccc(F)cc2)C1=S", "AC50": "5.61 nM"}]}]}
